Assay results reported in ChEMBL document CHEMBL1152919, “Chloro-oxime derivatives as novel small molecule chaperone amplifiers” (Bioorg Med Chem Lett, 2009).
“And” between values parts separate entries of the source, which are not always exact repeats. Equal values may be shown once. The source made the active and inactive calls. No cut-off for these calls is given here.

How the values were obtained:
[1] = Cytotoxicity against human HeLa cells by MTS assay; format: cell-based
[2] = Cytotoxicity against human SK-N-SH cells by MTS assay; format: cell-based
Method in brief: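 SK-N-SH cells, 14,000/well, seeded in DMEM with 10% FBS 18 h before compound (1:200 dilution; final 0.3–80 µM). MTS read-out; % inhibition = (MTS DMSO − MTS compound)/MTS DMSO ×100; CC50 by nonlinear regression; average SD across runs 14%.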

SK-N-SH [3] = experiment: Cytoprotective activity against 26S proteasome inhibitor MG132-induced stress in human SK-N-SH cells assessed as cell viability treated 1 hr before MG132 challenge measured after 24 hrs; format: functional, cell-based
Method in brief: (§1)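 SK-N-SH cells, 12,500/well, exposed to compound 1 h ahead of MG-132 (5 µM final), then 24 h. Viability by ATPlite-1step luminescence; increased ATP% = (RLU compound − RLU DMSO)/RLU DMSO ×100, with DMSO as negative control. Tested 0.3–80 µM in twofold steps; EC50 from nonlinear regression curve fit; max cytoprotection >60% scored active.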

[4] = target: T1, Heat shock factor protein 1 (Homo sapiens) (UniProt Q00613); experiment: Transcriptional activation of HSF1 in human HeLa cells assessed as granule formation treated for 3 hrs at 37 degC without heat shock by immunocytochemical staining
T1 sequence (whole entry): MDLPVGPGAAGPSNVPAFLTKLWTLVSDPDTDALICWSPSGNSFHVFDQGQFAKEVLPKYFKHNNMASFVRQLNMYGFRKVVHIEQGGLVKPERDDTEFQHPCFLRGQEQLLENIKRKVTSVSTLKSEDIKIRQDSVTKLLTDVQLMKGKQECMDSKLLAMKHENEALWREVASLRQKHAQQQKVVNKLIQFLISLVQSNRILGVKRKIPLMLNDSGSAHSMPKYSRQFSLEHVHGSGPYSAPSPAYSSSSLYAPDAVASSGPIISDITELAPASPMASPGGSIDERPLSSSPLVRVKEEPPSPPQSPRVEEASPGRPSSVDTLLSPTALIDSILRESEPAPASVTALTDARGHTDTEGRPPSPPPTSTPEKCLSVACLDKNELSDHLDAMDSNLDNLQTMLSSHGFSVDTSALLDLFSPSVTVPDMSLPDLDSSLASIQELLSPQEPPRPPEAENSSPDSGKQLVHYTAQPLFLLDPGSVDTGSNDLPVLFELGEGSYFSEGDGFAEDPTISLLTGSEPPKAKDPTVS

[5] = target: T1, Heat shock factor protein 1 (Homo sapiens); experiment: Transcriptional activation of HSF1 in heat shock stress-induced human HeLa cells assessed as granule formation treated 1 hr before heat shock challenge measured after 2 hrs by immunocytochemical staining; format: cell-based
Method in brief: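 HeLa cells given compound 1 h, then heat shock at 41 °C for 2 h without recovery; HSF1 immunocytochemical staining, quantified by high-content imaging. Range 0.3–80 µM, twofold dilution, 200-fold overall.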

[6] = target: T2, Heat shock factor protein 1 (Homo sapiens, UniProt Q00613); experiment: Transcriptional activation of HSF1 in heat shock stress-induced human HeLa cells assessed as granule formation at 80 uM treated 1 hr before heat shock challenge measured after 2 hrs by immunocytochemical staining; format: cell-based
T2 sequence (Q00613 whole entry): T1 sequence (whole entry)

HeLa [7] = experiment: Cytotoxicity against human HeLa cells at 80 uM by MTS assay; format: cell-based
PC-12 = experiment: Cytoprotective activity against tunicamycin-induced endoplasmic reticulum stress in rat PC12 cells assessed as viability after 43 hrs relative to control; format: functional
Method in brief: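 PC12 cells, 5000/well, differentiated with NGF (50 ng/ml final) for 5–7 days until neurites appear. Compound (1:20 dilution) given together with tunicamycin (750 ng/mL final) for 43 h at 37 °C. Viability by ATPlite; ATP increase expressed against the DMSO plus tunicamycin control.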

HeLa [8] = experiment: Stimulation of human HeLa cells proliferation upto 20 uM by Click-iT assay; format: functional, cell-based
Method in brief: (§2)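 Click-iT cell proliferation assay, run on HeLa and SK-N-SH cells across 0–20 µM compound.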

SK-N-SH [9] = experiment: Decrease in human SK-N-SH cells proliferation upto 20 uM by Click-iT assay; format: functional, cell-based; method in brief: as §2
HeLa [10] = experiment: Increase in HSP70 expression in heat shock stress-induced human HeLa cells assessed as granule formation after 2 hrs of recovery time by immunocytochemical staining; format: functional, cell-based
Method in brief: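 HeLa cells heat-shocked at 41 °C; HSP70 immunocytochemical staining 2 h after heat shock; automated image acquisition, quantifying HSP70 granule count and total granule area.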

SK-N-SH [11] = experiment: Cytoprotective activity against MG132-induced stress in human SK-N-SH cells assessed as survivality treated 1 hr before MG132 challenge measured after 24 hrs relative to control; format: functional; method in brief: as §1
[12] = Homo sapiens, SK-N-SH, read-out: EC50

Row | EC50 (SK-N-SH [3]; [12]) | Activity [4] | Structure (SMILES) | CC50 [1] | CC50 [2] | also measured
1 | 39.3 µM |  | CS(=O)(=O)NCC(O)CO/N=C(\Cl)c1nc2ccccc2o1 (stereo not drawn) | 48.5 µM | > 80 µM | 
2 | 12 µM | inactive | OC(CO/N=C(\Cl)c1nc2cc(F)ccc2o1)CN1CCCCC1 (stereo not drawn) | > 80 µM | 62.4 µM | 
3 | 9.5 µM | inactive | Cc1ccc2oc(/C(Cl)=N/OCC(O)CN3CCCCC3)nc2c1 (stereo not drawn) |  | 34.6 µM | 
4 | 12.4 µM | inactive | CCCN(CC)CC(O)CO/N=C(\Cl)c1nc2ccccc2o1 (stereo not drawn) | 40.7 µM | 42.1 µM | 
5 | 9.3 µM | inactive | CC1CC(C)CN(CC(O)CO/N=C(\Cl)c2nc3ccccc3o2)C1 (stereo not drawn) | 55.3 µM | 34 µM | 
6 |  | inactive | OC(CO/N=C(\Cl)c1nc2ccccc2s1)CN1CCCC1 (stereo not drawn) | 60.1 µM | 31.1 µM | EC50 (SK-N-SH [3]; sk-n-sh): Not Active
7 | 6.3 µM | inactive | OC(CO/N=C(\Cl)c1nc2cc(Cl)ccc2o1)CN1CCCCC1 (stereo not drawn) | 31.4 µM | 23.2 µM | 
8 | 6.9 µM | inactive | OC(CO/N=C(\Cl)c1nc2c(F)cccc2o1)CN1CCCCC1 (stereo not drawn) | 40.2 µM | 20.3 µM | 
9 | 20.9 µM | inactive | CCC(C)N(CC(O)CO/N=C(\Cl)c1nc2ccccc2o1)C(C)CC (stereo not drawn) |  | 54.2 µM | Activity [6]: 62% and 25%; Activity [5]: inactive
10 | 18.8 µM | inactive | OC(CO/N=C(\Cl)c1nc2ccccc2o1)CN1CCC(F)CC1 (stereo not drawn) |  | 52.6 µM | Activity [6]: 63%; Inhibition (HeLa [7]): 35%
11 | 14.7 µM | inactive | CC(C)N(CC(O)CO/N=C(\Cl)c1nc2ccccc2o1)C(C)C (stereo not drawn) | 45 µM | 30.8 µM | Activity (PC-12): >150% and 300%
12 | 7.9 µM | inactive | CN(C)S(=O)(=O)c1ccc2nc(/C(Cl)=N/OCC(O)CN3CCCCC3)oc2c1 (stereo not drawn) | 45.1 µM | 42.4 µM | 
13 | 8.9 µM | inactive | CCCN(CC(O)CO/N=C(\Cl)c1nc2ccccc2o1)C(C)C (stereo not drawn) | 57.6 µM | 50.4 µM | Activity (HeLa [8]): inactive; Activity (SK-N-SH [9]): Active
14 | 41.9 µM |  | CC(=O)NCC(O)CO/N=C(\Cl)c1nc2ccccc2o1 (stereo not drawn) | > 80 µM | > 80 µM | 
15 | 11 µM | inactive | OC(CO/N=C(\Cl)c1nc2ccc(F)cc2o1)CN1CCCCC1 (stereo not drawn) | > 80 µM | 37.3 µM | 
16 | 5.2 µM | inactive | OC(CO/N=C(\Cl)c1nc2c(ccc3ccccc32)o1)CN1CCCCC1 (stereo not drawn) | 18.9 µM | 17.4 µM | 
17 | 3.8 µM | inactive | OC(CO/N=C(\Cl)c1nc2cccc(F)c2o1)CN1CCCCC1 (stereo not drawn) | 19.3 µM | 16.9 µM | 
18 | 43.6 µM | inactive | O=C(NCC(O)CO/N=C(\Cl)c1nc2ccccc2o1)N1CCCCC1 (stereo not drawn) | 46.9 µM | 59.6 µM | Activity [6]: 28%; Activity [5]: inactive
19 | 10.1 µM | inactive | CC(C)N(CCCF)CC(O)CO/N=C(\Cl)c1nc2ccccc2o1 (stereo not drawn) | 33.8 µM | 46 µM | 
20 | 11.1 µM | inactive | CC1CCCC(C)N1CC(O)CO/N=C(\Cl)c1nc2ccccc2o1 (stereo not drawn) | 78.9 µM | 36.2 µM | 
21 | 9.9 µM | inactive | CC(C)N(CC(O)CO/N=C(\Cl)c1nc2ccccc2o1)C(C)(C)C (stereo not drawn) | 30.8 µM | 40.3 µM | 

The remaining lines, values behind:

Row | Structure (SMILES) | EC50 (SK-N-SH [3]; [12]) | Activity [4] | CC50 [1] | CC50 [2] | also measured
22 | OC(CO/N=C(/c1nc2ccccc2o1)C(F)(F)F)CN1CCCCC1 (stereo not drawn) |  |  | > 80 µM | > 80 µM | EC50 (SK-N-SH [3]; sk-n-sh): Not Active
23 | CC(C)(C)NCC(O)CO/N=C(\Cl)c1nc2ccccc2o1 (stereo not drawn) |  | inactive | 55.4 µM | 24.7 µM | EC50 (SK-N-SH [3]; sk-n-sh): Not Active; Activity [5]: inactive
24 | CCS(=O)(=O)c1ccc2oc(/C(Cl)=N/OCC(O)CN3CCCCC3)nc2c1 (stereo not drawn) | 5.9 µM | inactive | 41.4 µM | 44.2 µM | 
25 | OC(CO/N=C(\Cl)c1cc2ccccc2s1)CN1CCCCC1 (stereo not drawn) |  |  | > 80 µM | 67.7 µM | EC50 (SK-N-SH [3]; sk-n-sh): Not Active
26 | Cl/C(=N\OCCCN1CCCCC1)c1nc2ccccc2o1 | 58.7 µM |  | > 80 µM | > 80 µM | 
27 | OC(CO/N=C/c1nc2ccccc2o1)CN1CCCCC1 (stereo not drawn) |  |  | > 80 µM | > 80 µM | EC50 (SK-N-SH [3]; sk-n-sh): Not Active
28 | OC(CO/N=C(\Cl)c1cc2ccccc2o1)CN1CCCCC1 (stereo not drawn) |  |  | > 80 µM | > 80 µM | EC50 (SK-N-SH [3]; sk-n-sh): Not Active
29 | OC(CO/N=C(\Cl)c1nc2ccccc2o1)CN1CCOCC1 (stereo not drawn) | 61.7 µM |  | > 80 µM | > 80 µM | 
30 | OC(CO/N=C(\Cl)c1nc2ccccc2s1)CN1CCCCC1 (stereo not drawn) | 13.5 µM | inactive | 49.1 µM | 26.5 µM | 
31 | CCN(CC)CC(O)CO/N=C(\Cl)c1nc2ccccc2o1 (stereo not drawn) | 10.2 µM | inactive |  | 36.2 µM | 
32 | OC(CO/N=C(\Cl)c1nc2ccccc2o1)CN1CCCC(F)C1 (stereo not drawn) | 20 µM | inactive | 52.7 µM | 49.8 µM | 
33 | OC(CO/N=C(\Cl)c1nc2ccc(Cl)cc2o1)CN1CCCCC1 (stereo not drawn) | 9 µM | inactive | 44.2 µM | 20 µM | 
34 | OC(CO/N=C(\Cl)c1nc2ccccc2o1)CN1CCCCC1 (stereo not drawn) | 15.7 µM |  | 41.7 µM | 26 µM | Activity (HeLa [10]): 51%; EC50 (HeLa [10]; Homo sapiens, HeLa, 2 h): 32.9 µM; Activity (HeLa [8]): inactive; Activity (SK-N-SH [11]): 90.6%; Activity (PC-12): >200%; Activity (SK-N-SH [9]): Active; Activity [5]: 58%
35 | CO/C(=N\OCC(O)CN1CCCCC1)c1nc2ccccc2o1 (stereo not drawn) |  |  | > 80 µM | > 80 µM | EC50 (SK-N-SH [3]; sk-n-sh): Not Active
36 | Cc1ccc2nc(/C(Cl)=N/OCC(O)CN3CCCCC3)oc2c1 (stereo not drawn) | 6.1 µM | inactive | 18.8 µM | 28 µM | 
37 | O=C(NOCC(O)CN1CCCCC1)c1nc2ccccc2o1 (stereo not drawn) |  |  | > 80 µM | > 80 µM | EC50 (SK-N-SH [3]; sk-n-sh): Not Active
38 | CC(C)N(CCO)CC(O)CO/N=C(\Cl)c1nc2ccccc2o1 (stereo not drawn) | 8.2 µM | inactive | 50.2 µM | 30.6 µM | 
39 | CCCN(CCC)CC(O)CO/N=C(\Cl)c1nc2ccccc2o1 (stereo not drawn) | 10.2 µM | inactive |  | 46.4 µM | 
40 | C/C(=N\OCC(O)CN1CCCCC1)c1nc2ccccc2o1 (stereo not drawn) |  |  | > 80 µM | > 80 µM | EC50 (SK-N-SH [3]; sk-n-sh): Not Active
41 | CC(C)N(CC(O)CO/N=C(\Cl)c1nc2ccccc2o1)CC1CC1 (stereo not drawn) | 6.3 µM | inactive | 24.4 µM | 32.7 µM | 
42 | CCCCN(CCCC)CC(O)CO/N=C(\Cl)c1nc2ccccc2o1 (stereo not drawn) | 22.3 µM | inactive | > 80 µM | 41 µM | 
43 | OC(CO/N=C(\Cl)c1nc2ccccc2o1)CN1CCC(F)(F)CC1 (stereo not drawn) | 26.4 µM | inactive | > 80 µM | > 80 µM | Activity [6]: 49%
